This is an account of results in paper PMC10131263 (Chemical & Biomedical Imaging, 2023).

Experiment [1] concerns MMP-13 expressing SFs. Briefly: Fluorescence microscopy of beacon uptake and activation, SFs. As to conditions: 2.5 μM, 24 h incubation, fluorescence microscopy Cy5 channel. The format is cell-based, human. The gist of the method: (§1)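 Cells (patient-derived SFs or donated HUVECs) seeded at 5 × 10^3 per well in 8-chamber slides. After 24 h the medium was changed and test compound added to 2.5 µM final for a further 24 h. Cells washed, fixed in 4% paraformaldehyde for 20 min and mounted with DAPI. Imaged on an inverted microscope: Cy5 620/60 ex, 665 long-pass em; exposure 200 ms for SFs, 1500 ms for HUVECs.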

Experiment [2] has as its system HUVECs. Briefly: Fluorescence microscopy of beacon uptake and activation, HUVECs. The class given is cell-based, human. The following applies: 2.5 μM, 24 h incubation, fluorescence microscopy Cy5 channel. The gist of the method:
as §1

On to Pyro-glgfrvgk-BHQ3 [DPPMMP13B], for which the “Intracellular pyro fluorescence in MMP-13 + SFs” value in experiment [1] is on record as “negligible fluorescence”. In addition, the “Intracellular pyro fluorescence in HUVECs (negligible MMP-13 expression)” value in experiment [2] is “negligible fluorescence”.
